Screening data: PubChem, several laboratories
S1P3 antag – S1P3 receptor antagonists, primary screen, cell-based; AID 485, 2006; inhibition, % at 4.98 µM; 170,000 tested, 0.27% active; Sphingosine 1-phosphate receptor 3 (Homo sapiens), Q99500; CHO S1P3 NFAT-BLA reporter, FRET fluorescence, antagonist mode;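 active = inhibition above the plate cutoff, the mean inhibition of test wells on that plate plus 3 SD, cut at about 28% in these data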;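 note: cells challenged with S1P at its EC80 of 0.8 µM; blue over green emission ratio from cleaved BLA substrate after 4 h stimulation; 0% = S1P-stimulated wells and 100% = unstimulated DMSO-only wells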
MDM2 E3 inh – MDM2-luciferase reporter signal enhancers, primary screen, MDM2 E3 ligase inhibitor project, cell-based, luminescence, 1536-well; E3 ubiquitin-protein ligase Mdm2 (Homo sapiens), Q00987; cell-based MDM2 ubiquitination luciferase reporter, 2 h; 0 = plate control, 100 = twice control, blank-subtracted; signal enhancement, % at 5 µM; 210,000 tested, 0.11% active;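 active = signal enhancement of 30% or more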;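 note: luminescence tracks abundance of the self-degrading MDM2-luciferase fusion protein; higher signal means inhibition of MDM2 E3 ligase activity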
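Buffer or medium: Cells held in DMEM | Assay system: Stable mammalian line carrying autodegrading MDM2–luciferase fusion reporter | Quantity: 2000 cells/well | Times: 4 h settle plus 2 h compound, 37 °C | Doses: One concentration, 5 µM, with 0.2% DMSO | Technique: Luminescence with SteadyLite reagent, 15 min at room temperature | Benchmarks: Plate controls and plate blanks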
Dynein cargo inh – inhibitors of GR-EGFP nuclear translocation, primary screen, dynein cargo transport inhibitor project, imaging, high-content, 3617.4 mouse cells | test concentration mostly 20 µM; stimulated with dexamethasone, 1 µM; stronger effect = lower value | z-score, hits read low | 220,000 tested, 0.47% active;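 active = plate z-score of nuclear minus cytoplasmic receptor signal below a set negative limit, without overly bright fluorescence or cell loss, cut at about -3.5 in these data, passing the limit was not always enough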;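 note: z-score of nuclear minus cytoplasmic ring GR-EGFP intensity difference per well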
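Buffer or medium: tetracycline-free induction medium containing charcoal-stripped FBS / Reagent: dexamethasone agonist, 1.0 µM final, for 30 min / Technique: automated 10x imaging of fixed Hoechst-stained cells / Times: induction 48 h, compound 1 h, agonist 30 min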
Hsp70 act – Hsp70 transcriptional activators, primary screen, cell-based, HeLa, Hsp70 promoter luciferase, luminescence, 10 µM; HeLa Hsp70 promoter luciferase reporter; scaled: vehicle 0, proteasome-inhibitor control 100%; activation, % at 10 µM; 200,000 tested, 0.04% active;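 active = activation above the mean across all tested compounds plus 3 SD, cutoff set per campaign, cut at about 5.5% in these data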;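 note: 100% = MG132 at 30 µM as the positive control and 0% = DMSO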
S1P4 agonist – S1P4 receptor agonists, primary screen, cell-based. Sphingosine 1-phosphate receptor 4 (Homo sapiens), O95977. S1P4-expressing cell line, agonist reporter assay. activation, % at 4.98 µM. 220,000 tested, 0.35% active; in the data active = activation above about 11%;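 note: 0% = DMSO vehicle and 100% = reference agonist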
Target sequence (O95977 whole entry, looked up): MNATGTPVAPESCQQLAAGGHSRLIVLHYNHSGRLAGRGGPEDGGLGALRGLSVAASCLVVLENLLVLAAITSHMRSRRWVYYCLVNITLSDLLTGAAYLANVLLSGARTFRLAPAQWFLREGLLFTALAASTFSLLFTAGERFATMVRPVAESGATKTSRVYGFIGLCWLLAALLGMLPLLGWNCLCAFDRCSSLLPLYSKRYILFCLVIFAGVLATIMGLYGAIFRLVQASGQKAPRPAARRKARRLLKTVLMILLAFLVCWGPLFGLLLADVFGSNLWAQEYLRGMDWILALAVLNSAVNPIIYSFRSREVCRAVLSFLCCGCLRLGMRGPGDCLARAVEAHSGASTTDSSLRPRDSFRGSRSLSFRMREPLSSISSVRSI
S1P4 antag – S1P4 receptor antagonists, primary screen, cell-based; Sphingosine 1-phosphate receptor 4 (Homo sapiens), O95977; S1P4-expressing cells, antagonist mode, reporter read-out; inhibition, % at 4.98 µM; 220,000 tested, 0.26% active; in the data active = inhibition above about 29%;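 note: 0% = wells stimulated with agonist and 100% = vehicle wells without agonist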
Dynein confirm – dynein cargo transport inhibitors, GR-EGFP translocation, confirmation, imaging, high-content imaging, GR-EGFP cells. shares compounds with Dynein cargo inh. calls only at 20 µM. 3617.4 GR-EGFP nuclear translocation imaging, dexamethasone-induced. 1,000 tested, 69% active;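 active = inhibition of receptor movement into the nucleus at or above a set limit in both runs, with normal cell brightness and cell count; inconclusive = limit reached in only one run, brightness and count normal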;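 note: dexamethasone at 1 µM final in well for 30 min; nuclear minus cytoplasmic GR-EGFP mean intensity difference in channel 2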
* = called active by the depositor. Sampled rows, rich in hits. Any-hit rate of the full collection: about 1.3%.

Screening O=C(CCl)Nc1ccc(-c2ccccc2)cc1 returned S1P3 antag -16, MDM2 E3 inh -2, Dynein cargo inh -5.4*, Hsp70 act 0, S1P4 agonist -2, S1P4 antag -3 and Dynein confirm active.
For CC1=C(C)C(C)=C(C#N)C(=C(C#N)C#N)N1 the results were S1P3 antag 6, MDM2 E3 inh -3, Dynein cargo inh -1.1, S1P4 agonist 2 and S1P4 antag -2.
`Cc1[nH]c2ccccc2c1C(=O)C(=O)NCc1cccs1` gave S1P3 antag -12, MDM2 E3 inh -8, Dynein cargo inh -0.012, Hsp70 act 0, S1P4 agonist 0 and S1P4 antag -13.
`CCNc1ccc2noc3c2c1C(=O)c1ccccc1-3` gave MDM2 E3 inh -8, Dynein cargo inh -0.085, Hsp70 act 0, S1P4 agonist 0 and S1P4 antag -20.
`Nc1ncnc(N2CCc3ccccc32)c1[N+](=O)[O-]` gave S1P3 antag 20, MDM2 E3 inh -29, Dynein cargo inh 0.22, Hsp70 act 0, S1P4 agonist 1 and S1P4 antag -26.
`COCCN(C(=O)CCl)C(C(=O)NC1CCCCC1)c1ccccc1C` (stereo not given) gave S1P3 antag -14, MDM2 E3 inh -15, Dynein cargo inh -4.4*, Hsp70 act 0, S1P4 agonist -1, S1P4 antag 0 and Dynein confirm active.
`Cc1nc([N+](=O)[O-])c(Br)n1CC(=O)c1ccc2ccccc2c1` gave MDM2 E3 inh -6, Dynein cargo inh -4.3*, Hsp70 act -1, S1P4 agonist 1, S1P4 antag -14 and Dynein confirm active.
For O=C(CCl)Nc1ccccc1Sc1ccccc1 the results were MDM2 E3 inh -7, Dynein cargo inh -0.63, Hsp70 act 0, S1P4 agonist 0 and S1P4 antag -11.
Screening Cc1[nH]c2ccccc2c1/C=N/NC(=O)c1cccc([N+](=O)[O-])c1 returned S1P3 antag -17, MDM2 E3 inh 11, Dynein cargo inh 1.6, Hsp70 act 0, S1P4 agonist -4 and S1P4 antag -16.
For CCOC(=O)/C(=C\c1cn(C)c2ccccc12)[N+](=O)[O-] the results were S1P3 antag 2, MDM2 E3 inh -25, Dynein cargo inh -3.7*, Hsp70 act 0, S1P4 agonist 1, S1P4 antag -3 and Dynein confirm active.
For CC(C)(C)C1CCc2sc(-c3nnc(CCl)o3)cc2C1 (stereo not given) the results were S1P3 antag -4, MDM2 E3 inh 1, Dynein cargo inh -4.2*, Hsp70 act 0, S1P4 agonist 1, S1P4 antag -5 and Dynein confirm active.
CC(=O)NCc1ccc(C(=O)CCl)s1 was read as S1P3 antag -2, MDM2 E3 inh 4, Dynein cargo inh -5*, Hsp70 act 0, S1P4 agonist -1, S1P4 antag 16 and Dynein confirm active.
Screening COc1cc2c(cc1NC(=O)C(C)OC(=O)c1ccc(S(=O)(=O)Nc3ccccc3Cl)cc1)oc1ccccc12 (stereo not given) returned S1P3 antag 12, MDM2 E3 inh -3, Dynein cargo inh 0.25, Hsp70 act 0, S1P4 agonist -1 and S1P4 antag -1.
CCS(=O)(=O)c1ccc(O)c(NC(=O)Nc2ccccc2OC)c1 was read as S1P3 antag 5, MDM2 E3 inh 1, Dynein cargo inh -1.3, S1P4 agonist -2 and S1P4 antag -14.
Cn1ccnc1Sc1cc(NCCCO)c([N+](=O)[O-])c2nonc12 was read as S1P3 antag -6, MDM2 E3 inh -18, Dynein cargo inh -4.9*, Hsp70 act 0, S1P4 agonist -1, S1P4 antag -11 and Dynein confirm active.
`CC1=CC(=O)C(C(C)C)=CC1=NC(=O)c1ccc(C)cc1` gave S1P3 antag -9, MDM2 E3 inh -18, Dynein cargo inh -4.9*, Hsp70 act 0, S1P4 agonist -1, S1P4 antag -2 and Dynein confirm inconclusive.
`O=C(c1coc(=O)c(Br)c1)N1CCC(C(O)(c2ccccc2)c2ccccc2)CC1` gave S1P3 antag 1, MDM2 E3 inh -9, Dynein cargo inh -4.5*, S1P4 agonist 1, S1P4 antag -4 and Dynein confirm active.
`CC(=O)OCCNc1cc(SCc2ccco2)c2nonc2c1[N+](=O)[O-]` gave S1P3 antag 1, Dynein cargo inh -5.8*, Hsp70 act 0, S1P4 agonist 0, S1P4 antag -5 and Dynein confirm active.
Screening COc1cccc(NC(=O)Nc2ccc(C(C)(C)C)cc2)c1 returned S1P3 antag 0, MDM2 E3 inh -4, Dynein cargo inh 0.49, Hsp70 act 0, S1P4 agonist 5 and S1P4 antag -2.
Nc1ccc2c3c(cccc13)C(=O)N(c1ccccc1)C2=O was read as S1P3 antag 3, MDM2 E3 inh -13, Dynein cargo inh -5*, Hsp70 act 0, S1P4 agonist 1, S1P4 antag -5 and Dynein confirm active.
Screening COc1ccc(C(OC(=O)c2ccco2)C(=O)NC(C)(C)C)cc1 (stereo not given) returned S1P3 antag -9, MDM2 E3 inh -12, Dynein cargo inh -0.23, Hsp70 act 0, S1P4 agonist 3 and S1P4 antag -9.
Screening Cc1cccc(NC(=O)CN2C(=O)N/C(=C/c3ccc(C)s3)C2=O)c1 returned S1P3 antag -14, MDM2 E3 inh 2, Dynein cargo inh -4.5, Hsp70 act 0, S1P4 agonist 1, S1P4 antag -7 and Dynein confirm inconclusive.
`Cc1cc(C(=O)CCl)c(C)n1-c1cccc(S(=O)(=O)N2CCOCC2)c1` gave S1P3 antag -8, MDM2 E3 inh -17, Dynein cargo inh -5.3*, Hsp70 act 0, S1P4 agonist 0, S1P4 antag -11 and Dynein confirm active.
